Like-named read-outs stand apart in the source and are kept apart here.
What was measured:
MDA-MB-231 cells = assay: MTT assay, MDA-MB-231; format: cell-based, human
[1] = test system: histone marks in MDA-MB-231 cells; assay: Quantitative MS analysis of histone modifications; format: cell-based, human; settings: 1 μM for 48 h
Outline: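 MDA-MB-231 cells were treated at 1 µM for 48 h. Histones were acid-extracted, derivatized with propionic anhydride and digested with trypsin. Mock and treated samples carried D0 or D5 propionyl labels. Peptides were analysed by LC-MS/MS on an Orbitrap, with all data manually verified.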

J1 mES cells = assay: SSEA1 pluripotency marker immunostaining, flow cytometry; format: cell-based, mouse; settings: day 10; 2 μM
[2] = test system: H3K9me2 mark in bulk histones in several cell lines; settings: cited from earlier work
[3] = test system: HSC1-EF1α-EGFP-Puromycin retrovirus in J1 mES cells; assay: Reactivation of silent EGFP retrovirus vector, flow cytometry; format: cell-based, mouse
[4] = test system: H3K9me2 levels in J1 mES cells; assay: Cellular potency; format: cell-based; settings: Mus musculus, 48 h, read-out: IC50 cellular potency
cellular assays = assay: Cellular assays, comparison with BIX01294; format: cell-based; settings: Supplementary Fig. 1
GLP = GLP (Homo sapiens, UniProt Q9H9B1); assay: SAHH-coupled assay, GLP; format: biochemical
SUV39H2 = SUV39H2 (Homo sapiens, UniProt Q9H5I1); assay: SAHH-coupled assay, SUV39H2; format: biochemical; settings: SAHH-coupled assay
Outline: (§1)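 A fluorescence-based coupled assay used S-adenosyl-L-homocysteine hydrolase to follow conversion of cofactor SAM to SAH by the methyltransferase. IC50 values are the average of at least two separate experiments.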

[5] = test system: H3K9me2 levels in MDA-MB-231 cells; assay: H3K9me2 in-cell western, MDA-MB-231; format: cell-based, human; settings: read-out: IC50 for reduction of H3K9me2 levels; MDA-MB-231 cells, 48 h exposure, in-cell western
G9a = biological target: T1, G9a (Homo sapiens, UniProt Q96KQ7); assay: SAHH-coupled assay, G9a; format: biochemical
T1 sequence (Q96KQ7 1-1210): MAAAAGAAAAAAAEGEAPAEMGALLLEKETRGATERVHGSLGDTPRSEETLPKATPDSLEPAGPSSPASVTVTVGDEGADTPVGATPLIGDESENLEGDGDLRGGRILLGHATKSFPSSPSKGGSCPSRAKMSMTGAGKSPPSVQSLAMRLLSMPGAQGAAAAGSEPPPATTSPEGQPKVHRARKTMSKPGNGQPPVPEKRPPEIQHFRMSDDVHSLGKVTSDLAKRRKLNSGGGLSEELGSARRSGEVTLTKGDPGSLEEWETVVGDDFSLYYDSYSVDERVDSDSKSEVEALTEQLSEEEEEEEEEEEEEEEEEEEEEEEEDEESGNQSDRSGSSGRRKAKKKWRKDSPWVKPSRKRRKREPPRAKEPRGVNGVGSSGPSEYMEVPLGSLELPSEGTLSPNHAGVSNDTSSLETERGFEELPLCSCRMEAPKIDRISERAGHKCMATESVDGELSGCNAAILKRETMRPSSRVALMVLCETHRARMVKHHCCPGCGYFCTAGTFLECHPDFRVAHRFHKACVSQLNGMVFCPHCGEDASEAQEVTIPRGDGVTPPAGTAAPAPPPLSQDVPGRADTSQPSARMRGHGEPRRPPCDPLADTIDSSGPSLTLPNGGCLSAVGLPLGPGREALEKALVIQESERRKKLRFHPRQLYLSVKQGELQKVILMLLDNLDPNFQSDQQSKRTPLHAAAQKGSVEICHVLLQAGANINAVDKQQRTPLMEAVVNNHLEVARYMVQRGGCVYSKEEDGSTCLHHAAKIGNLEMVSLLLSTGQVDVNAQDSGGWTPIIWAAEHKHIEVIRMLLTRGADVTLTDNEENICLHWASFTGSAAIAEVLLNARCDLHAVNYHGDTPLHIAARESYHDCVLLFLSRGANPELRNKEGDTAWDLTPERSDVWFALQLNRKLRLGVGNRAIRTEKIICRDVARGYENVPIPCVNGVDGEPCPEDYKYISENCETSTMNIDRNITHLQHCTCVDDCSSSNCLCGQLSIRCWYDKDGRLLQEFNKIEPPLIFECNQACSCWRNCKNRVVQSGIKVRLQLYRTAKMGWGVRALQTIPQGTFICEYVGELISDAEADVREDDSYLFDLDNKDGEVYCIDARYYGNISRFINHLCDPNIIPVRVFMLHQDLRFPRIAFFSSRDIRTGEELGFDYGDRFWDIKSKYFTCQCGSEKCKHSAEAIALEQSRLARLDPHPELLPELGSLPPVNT

PRMT3 = PRMT3 (Homo sapiens, UniProt O60678); assay: SAHH-coupled assay, PRMT3; format: biochemical; settings: SAHH-coupled assay
Outline: as §1

SETD8 = biological target: T2, SETD8 (Homo sapiens, UniProt Q9NQR1); assay: SAHH-coupled assay, SETD8; format: biochemical; settings: SAHH-coupled assay
T2 sequence (Q9NQR1 1-393): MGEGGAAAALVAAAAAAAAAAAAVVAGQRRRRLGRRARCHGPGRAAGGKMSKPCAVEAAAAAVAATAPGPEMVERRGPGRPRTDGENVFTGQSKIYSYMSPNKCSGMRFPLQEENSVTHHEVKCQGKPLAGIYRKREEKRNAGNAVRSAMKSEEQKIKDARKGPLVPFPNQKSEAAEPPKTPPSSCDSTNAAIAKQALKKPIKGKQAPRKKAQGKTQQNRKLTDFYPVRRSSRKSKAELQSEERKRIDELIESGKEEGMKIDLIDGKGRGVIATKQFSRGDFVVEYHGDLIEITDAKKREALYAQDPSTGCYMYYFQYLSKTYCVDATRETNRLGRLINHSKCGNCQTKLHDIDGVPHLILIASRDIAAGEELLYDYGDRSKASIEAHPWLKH
Outline: as §1

[6] = test system: retrovirus long terminal repeat and MAGEA2 promoter in mES cells; assay: Bisulfite sequencing DNA methylation in mES cells; format: cell-based, mouse; settings: after 10 d of treatment
Outline: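 J1 mouse ES cells were grown on 0.1% gelatin in DMEM with 15% ES-qualified FBS, 4 mM L-glutamine, 0.1 mM nonessential amino acids, 1 mM pyruvate, 0.55 mM 2-mercaptoethanol and LIF. They carried a silenced HSC1 retroviral EGFP-puromycin reporter driven by the EF1a promoter.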

SETD7 = biological target: T3, SETD7 (Homo sapiens, UniProt Q8WTS6); assay: SAHH-coupled assay, SETD7; format: biochemical; settings: SAHH-coupled assay
T3 sequence (Q8WTS6 1-366): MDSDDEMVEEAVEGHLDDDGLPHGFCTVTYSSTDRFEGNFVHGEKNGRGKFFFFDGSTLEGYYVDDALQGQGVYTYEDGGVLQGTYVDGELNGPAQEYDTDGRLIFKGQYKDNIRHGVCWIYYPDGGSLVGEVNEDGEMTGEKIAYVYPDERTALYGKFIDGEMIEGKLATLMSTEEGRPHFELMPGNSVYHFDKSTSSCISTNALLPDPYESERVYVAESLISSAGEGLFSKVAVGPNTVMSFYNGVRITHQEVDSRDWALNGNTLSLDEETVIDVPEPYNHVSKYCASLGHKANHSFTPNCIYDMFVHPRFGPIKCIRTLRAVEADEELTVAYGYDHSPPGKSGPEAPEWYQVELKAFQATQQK
Outline: as §1

panel of 24 kinases = assay: Kinase selectivity panel; format: biochemical

GLP, sequence (Q9H9B1 whole entry): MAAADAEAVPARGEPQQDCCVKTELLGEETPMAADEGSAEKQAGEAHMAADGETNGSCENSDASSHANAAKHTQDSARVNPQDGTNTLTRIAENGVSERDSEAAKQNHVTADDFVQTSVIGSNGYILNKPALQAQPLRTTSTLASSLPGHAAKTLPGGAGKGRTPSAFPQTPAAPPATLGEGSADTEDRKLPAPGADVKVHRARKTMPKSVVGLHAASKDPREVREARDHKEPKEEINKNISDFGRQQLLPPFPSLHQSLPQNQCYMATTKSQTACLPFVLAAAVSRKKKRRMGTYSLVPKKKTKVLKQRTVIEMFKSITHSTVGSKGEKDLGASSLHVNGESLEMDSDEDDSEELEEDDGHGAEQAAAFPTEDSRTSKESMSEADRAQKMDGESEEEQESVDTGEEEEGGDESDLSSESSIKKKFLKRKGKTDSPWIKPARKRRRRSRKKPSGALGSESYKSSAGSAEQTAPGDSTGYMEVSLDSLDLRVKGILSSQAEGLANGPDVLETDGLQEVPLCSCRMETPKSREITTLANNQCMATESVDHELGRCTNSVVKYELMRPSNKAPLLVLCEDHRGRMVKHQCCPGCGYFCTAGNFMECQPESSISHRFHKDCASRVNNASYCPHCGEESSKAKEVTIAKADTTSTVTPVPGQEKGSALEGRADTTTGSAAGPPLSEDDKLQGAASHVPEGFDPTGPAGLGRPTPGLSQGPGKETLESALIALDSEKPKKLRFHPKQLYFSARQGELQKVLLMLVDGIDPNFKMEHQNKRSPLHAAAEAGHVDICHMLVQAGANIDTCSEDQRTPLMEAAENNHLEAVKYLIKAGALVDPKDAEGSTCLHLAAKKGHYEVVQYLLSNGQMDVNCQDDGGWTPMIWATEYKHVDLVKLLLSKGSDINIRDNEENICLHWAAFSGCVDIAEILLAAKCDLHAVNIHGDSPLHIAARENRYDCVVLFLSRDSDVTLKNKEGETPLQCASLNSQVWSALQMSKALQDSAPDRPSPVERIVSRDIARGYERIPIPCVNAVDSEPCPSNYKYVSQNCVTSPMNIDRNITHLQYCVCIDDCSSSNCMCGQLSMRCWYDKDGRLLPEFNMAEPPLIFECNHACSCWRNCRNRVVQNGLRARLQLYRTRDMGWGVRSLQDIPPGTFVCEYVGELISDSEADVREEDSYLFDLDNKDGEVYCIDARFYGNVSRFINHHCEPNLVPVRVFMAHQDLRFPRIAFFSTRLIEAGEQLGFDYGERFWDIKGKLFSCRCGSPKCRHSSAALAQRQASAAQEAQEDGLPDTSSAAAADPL
PRMT3, sequence (O60678 whole entry, species assumed): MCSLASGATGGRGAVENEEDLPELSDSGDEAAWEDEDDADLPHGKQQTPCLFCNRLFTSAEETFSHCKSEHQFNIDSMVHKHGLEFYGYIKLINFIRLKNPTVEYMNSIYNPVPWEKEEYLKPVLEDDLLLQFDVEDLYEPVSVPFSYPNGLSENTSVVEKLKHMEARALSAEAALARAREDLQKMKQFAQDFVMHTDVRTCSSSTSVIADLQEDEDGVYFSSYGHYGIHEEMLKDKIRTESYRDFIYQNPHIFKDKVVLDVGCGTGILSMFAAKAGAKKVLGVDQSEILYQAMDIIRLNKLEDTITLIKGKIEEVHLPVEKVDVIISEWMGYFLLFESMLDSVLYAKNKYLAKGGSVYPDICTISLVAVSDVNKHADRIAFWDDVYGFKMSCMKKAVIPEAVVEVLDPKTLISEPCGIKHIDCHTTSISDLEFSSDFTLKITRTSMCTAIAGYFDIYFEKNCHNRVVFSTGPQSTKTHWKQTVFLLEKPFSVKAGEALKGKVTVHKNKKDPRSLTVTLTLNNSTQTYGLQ
SUV39H2, sequence (Q9H5I1 whole entry, species assumed): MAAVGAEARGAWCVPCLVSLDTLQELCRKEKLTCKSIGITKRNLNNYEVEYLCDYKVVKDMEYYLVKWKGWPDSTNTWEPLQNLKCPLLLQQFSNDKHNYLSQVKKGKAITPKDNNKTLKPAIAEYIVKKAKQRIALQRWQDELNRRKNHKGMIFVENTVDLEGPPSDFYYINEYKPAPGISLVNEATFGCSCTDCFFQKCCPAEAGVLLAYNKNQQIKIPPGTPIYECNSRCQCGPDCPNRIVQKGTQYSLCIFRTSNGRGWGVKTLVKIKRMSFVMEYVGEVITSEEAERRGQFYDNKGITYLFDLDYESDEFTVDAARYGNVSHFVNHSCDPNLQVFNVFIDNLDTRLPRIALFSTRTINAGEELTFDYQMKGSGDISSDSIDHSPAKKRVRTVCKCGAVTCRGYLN

## COc1cc2nc(N3CCCN(C)CC3)nc(NC3CCN(Cc4ccccc4)CC3)c2cc1OC [BIX01294, reference compound]
MDA-MB-231 cells; Homo sapiens, MDA-MB-231, read-out: EC50 cellular toxicity (MTT)
  EC50: 2.7 µM
[1]
  levels of H3K9me2 by quantitative MS: to a lesser extent than UNC0638 did
  levels of H3K9me3 by quantitative MS: remained constant
J1 mES cells
  SSEA1 positive cells: 65%
[2]; at 4.1 μM, several cell lines
  abundance of H3K9me2 mark in bulk histones: reduced
[2]
  concentration toxic to cells: higher than 4.1 μM
[3]; day 10, 2 μM, untreated 36%
  EGFP+ cells: 53%
[3]; day 12, 2 μM
  state of treated cells: arrested or died
[4]
  IC50: 2.04 µM

## COc1cc2c(NC3CCN(C)CC3)nc(N3CCCN(C)CC3)nc2cc1OCCOCCN(C)C [UNC0321]
Cellular assays
  potency in cellular assays relative to BIX01294: less potent than BIX01294

## COc1cc2c(N(C)C3CCN(C(C)C)CC3)nc(C3CCCCC3)nc2cc1OCCCN1CCCC1 [UNC0737]
GLP
  IC50: > 10 µM
MDA-MB-231 cells; read-out: EC50 cellular toxicity (MTT), MDA-MB-231 cells (n = 3)
  EC50: 8.7 µM
SUV39H2
  IC50: inactive
[5]
  IC50: > 5 µM
G9a; G9a and GLP biochemical assays
  fold less potent than UNC0638: > 300 fold
G9a; SAHH-coupled assay
  IC50: 5 µM
PRMT3
  IC50: inactive
SETD8
  IC50: inactive
[6]
  DNA methylation of retrovirus LTR and MAGEA2 promoter: hypermethylated
SETD7
  IC50: inactive
[3]; 500 nM, above the 36% EGFP+ cells of untreated sample
  reactivation of EGFP expression: did not reactivate EGFP expression
Panel of 24 kinases
  activity against panel of 24 kinases: inactive

— paper PMC3184254 (Nature Chemical Biology, 2011)
